ChEMBL document CHEMBL3808357, “Discovery of N-(3-((1-Isonicotinoylpiperidin-4-yl)oxy)-4-methylphenyl)-3-(trifluoromethyl)benzamide (CHMFL-KIT-110) as a Selective, Potent, and Orally Available Type II c-KIT Kinase Inhibitor for Gastrointestinal Stromal Tumors (GISTs)” (J Med Chem, 2016)
The source made the active and inactive calls. No cut-off for these calls is given here.

Experiments:
[1] = Antiproliferative activity against human HL60 cells assessed as reduction in cell viability after 72 hrs by celltiter-glo/CCK8 assay; assay type: functional; details: HL-60, 72 h
Method in brief: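 Cells were seeded at 1 to 3 × 10⁴ cells/mL with serial compound concentrations and incubated 72 h at 37 °C, 5% CO₂. Viability was read by CellTiter-Glo luminescence or CCK-8 absorbance (450/655 nm). GI50 values are from triplicate testing. GIST-T1 and CHO were grown in DMEM/10% FBS; GIST-882, GIST-48B and MV4-11 in IMDM/10% FBS; other lines in RPMI 1640/10% FBS.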

[2] = system: GISTT1; assay: Antitumor activity against human GISTT1 cells xenografted in nu/nu mouse assessed as suppression of proliferation at 25 to 100 mg/kg/day administered through oral gavage after 21 days by Ki67 assay; assay type: functional, organism-based
Method in brief: (§1)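 Female nu/nu mice, 6 weeks old, received 5 × 10⁶ GIST-T1 cells in PBS/Matrigel (1:1) subcutaneously in the right flank. At 100−200 mm³, six mice per group were dosed daily by oral gavage at 25, 50 or 100 mg/kg/d in 0.5% methylcellulose/0.4% Tween80, or vehicle. Tumor volume was taken as (W²×L)/2, with body weight and tumor measured daily. Tumors were stained for Ki67 (IHC, 1:50 antibody) and by TUNEL.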

[3] = molecular target: Mast/stem cell growth factor receptor Kit (Homo sapiens) (UniProt P10721); assay: Inhibition of cKIT autophosphorylation at Y823 in human GIST882 cells up to 10 uM after 2 hrs by Western blot analysis; assay type: cell-based
[4] = Cell cycle arrest in human GIST48B cells at 0.3 to 3 uM after 24 hrs by propidium iodide/RNase staining based flow cytometric analysis; assay type: functional
Method in brief: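 Cells were then fixed in 70% cold ethanol at −20 °C overnight, stained with PI/RNase buffer and analysed by flow cytometry.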

[5] = molecular target: Mast/stem cell growth factor receptor Kit (Homo sapiens) (UniProt P10721); assay: Inhibition of cKIT autophosphorylation at Y823 in human GISTT1 cells up to 10 uM after 2 hrs by Western blot analysis; assay type: cell-based
[6] = system: Mast/stem cell growth factor receptor Kit (Homo sapiens), P10721 [N822K]; assay: Inhibition of Tel-fused cKIT N822K mutant (unknown origin) transfected in mouse BAF3 cells assessed as decrease in cell proliferation after 72 hrs by celltiter-glo/CCK8 assay; assay type: cell-based
[7] = system: GIST48B; assay: Induction of apoptosis in human GIST48B cells assessed as caspase 3 cleavage up to 3 uM after 72 hrs by Western blot analysis; assay type: functional, cell-based
[8] = system: GIST882; assay: Induction of apoptosis in human GIST882 cells assessed as PARP cleavage up to 3 uM after 72 hrs by Western blot analysis; assay type: functional, cell-based
[9] = molecular target: Mast/stem cell growth factor receptor Kit (Homo sapiens) (UniProt P10721); assay: Inhibition of cKIT in human GIST882 cells assessed as suppression of AKT phosphorylation at S473 up to 10 uM after 2 hrs by Western blot analysis; assay type: cell-based
[10] = molecular target: Mast/stem cell growth factor receptor Kit (Homo sapiens) (UniProt P10721); assay: Inhibition of cKIT autophosphorylation at Y719 in human GISTT1 cells up to 10 uM after 2 hrs by Western blot analysis; assay type: cell-based
[11] = molecular target: T1, Macrophage colony-stimulating factor 1 receptor (Homo sapiens, UniProt P07333); assay: Inhibition of human wild type partial length CSF1R expressed in bacterial expression system assessed as residual activity at 1 uM by KinomeScan method
Method in brief: (§2)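 KinomeScan competitive binding panel of 468 kinases and mutants, compound tested at 1 μM; read-out is percent activity remaining (binding relative to control).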

[12] = system: GISTT1; assay: Induction of apoptosis in human GISTT1 cells xenografted in nu/nu mouse at 25 to 100 mg/kg/day administered through oral gavage after 21 days by tunel assay; assay type: functional, organism-based; method in brief: as §1
[13] = Cmax in Sprague-Dawley rat plasma at 1 mg/kg, iv; assay type: ADME, organism-based; design: dose 1 mg/kg, route intravenous
Method in brief: (§3)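 Male Sprague-Dawley rats, 8 weeks old, fasted overnight, dosed iv or orally. Formulation was 5% DMSO/40% PEG400/55% saline at 1 mg/mL. Blood (~0.2 mL) was drawn from the jugular vein into heparin. Sampling: iv at 1 min to 8 h; oral at 5 min to 24 h. Plasma was separated by centrifugation at 2−8 °C and stored at −80 °C.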

[14] = Cmax in Sprague-Dawley rat plasma at 10 mg/kg, po; assay type: ADME, organism-based; design: dose 10 mg/kg, route oral; method in brief: as §3
[15] = molecular target: Mast/stem cell growth factor receptor Kit (Homo sapiens) (UniProt P10721); assay: Inhibition of cKIT in human GIST882 cells assessed as suppression of STAT5 phosphorylation at Y694 up to 10 uM after 2 hrs by Western blot analysis; assay type: cell-based
[16] = system: Mast/stem cell growth factor receptor Kit (Homo sapiens), P10721 [V654A]; assay: Inhibition of Tel-fused cKIT V654A mutant (unknown origin) transfected in mouse BAF3 cells assessed as decrease in cell proliferation after 72 hrs by celltiter-glo/CCK8 assay; assay type: cell-based
Method in brief: (§4)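 Stable BaF3 lines made by retroviral transduction with mutagenized TEL-KIT MSCV vectors, puromycin selection 48 h, then gradual IL-3 withdrawal until IL-3-independent; grown in RPMI 1640 with 10% FBS. Cells at 1 to 3 × 10⁴ cells/mL exposed to a concentration series for 72 h; viability read by CellTiter-Glo luminescence or CCK-8 absorbance (450/655 nm); GI50 from triplicate testing.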

[17] = Antitumor activity against human GISTT1 cells xenografted in nu/nu mouse assessed as tumor growth inhibition at 100 mg/kg/day administered through oral gavage after 21 days; assay type: functional; details: 504 h, read-out: TGI; method in brief: as §1
[18] = AUC(0 to infinity) in Sprague-Dawley rat plasma at 1 mg/kg, iv; assay type: ADME, organism-based; design: dose 1 mg/kg, time infinity, route intravenous; method in brief: as §3
[19] = Apparent clearance in Sprague-Dawley rat plasma at 10 mg/kg, po; assay type: ADME, organism-based; details: read-out: CL(app) (converted); method in brief: as §3
[20] = molecular target: Platelet-derived growth factor receptor beta (Homo sapiens, UniProt P09619); assay: Inhibition of human wild type partial length PDGFRbeta expressed in bacterial expression system assessed as residual activity at 1 uM by KinomeScan method; method in brief: as §2
[21] = molecular target: Mast/stem cell growth factor receptor Kit (Homo sapiens) (UniProt P10721); assay: Inhibition of cKIT autophosphorylation at Y719 in human GIST48B cells up to 10 uM after 2 hrs by Western blot analysis; assay type: cell-based
[22] = molecular target: Mast/stem cell growth factor receptor Kit (Homo sapiens) (UniProt P10721); assay: Inhibition of cKIT autophosphorylation at Y823 in human GIST48B cells up to 10 uM after 2 hrs by Western blot analysis; assay type: cell-based
[23] = molecular target: T1, Macrophage colony-stimulating factor 1 receptor; assay: Inhibition of His-tagged recombinant human CSF1R expressed in baculovirus expression system after 1 hr by Z-lyte assay
[24] = system: Mast/stem cell growth factor receptor Kit (Homo sapiens), P10721 [T670I]; assay: Inhibition of Tel-fused cKIT T670I mutant (unknown origin) transfected in mouse BAF3 cells assessed as decrease in cell proliferation after 72 hrs by celltiter-glo/CCK8 assay; assay type: cell-based; method in brief: as §4
[25] = Half life in Sprague-Dawley rat plasma at 10 mg/kg, po; assay type: ADME, organism-based; method in brief: as §3
[26] = molecular target: Mast/stem cell growth factor receptor Kit (Homo sapiens) (UniProt P10721); assay: Inhibition of cKIT in human GISTT1 cells assessed as suppression of ERK phosphorylation at T202/Y204 up to 10 uM after 2 hrs by Western blot analysis; assay type: cell-based
[27] = molecular target: Mast/stem cell growth factor receptor Kit (Homo sapiens) (UniProt P10721); assay: Inhibition of cKIT in human GIST48B cells assessed as suppression of AKT phosphorylation at S473 up to 10 uM after 2 hrs by Western blot analysis; assay type: cell-based

Sequence of Mast/stem cell growth factor receptor Kit (Homo sapiens) (P10721 whole entry, the tested form may be a part): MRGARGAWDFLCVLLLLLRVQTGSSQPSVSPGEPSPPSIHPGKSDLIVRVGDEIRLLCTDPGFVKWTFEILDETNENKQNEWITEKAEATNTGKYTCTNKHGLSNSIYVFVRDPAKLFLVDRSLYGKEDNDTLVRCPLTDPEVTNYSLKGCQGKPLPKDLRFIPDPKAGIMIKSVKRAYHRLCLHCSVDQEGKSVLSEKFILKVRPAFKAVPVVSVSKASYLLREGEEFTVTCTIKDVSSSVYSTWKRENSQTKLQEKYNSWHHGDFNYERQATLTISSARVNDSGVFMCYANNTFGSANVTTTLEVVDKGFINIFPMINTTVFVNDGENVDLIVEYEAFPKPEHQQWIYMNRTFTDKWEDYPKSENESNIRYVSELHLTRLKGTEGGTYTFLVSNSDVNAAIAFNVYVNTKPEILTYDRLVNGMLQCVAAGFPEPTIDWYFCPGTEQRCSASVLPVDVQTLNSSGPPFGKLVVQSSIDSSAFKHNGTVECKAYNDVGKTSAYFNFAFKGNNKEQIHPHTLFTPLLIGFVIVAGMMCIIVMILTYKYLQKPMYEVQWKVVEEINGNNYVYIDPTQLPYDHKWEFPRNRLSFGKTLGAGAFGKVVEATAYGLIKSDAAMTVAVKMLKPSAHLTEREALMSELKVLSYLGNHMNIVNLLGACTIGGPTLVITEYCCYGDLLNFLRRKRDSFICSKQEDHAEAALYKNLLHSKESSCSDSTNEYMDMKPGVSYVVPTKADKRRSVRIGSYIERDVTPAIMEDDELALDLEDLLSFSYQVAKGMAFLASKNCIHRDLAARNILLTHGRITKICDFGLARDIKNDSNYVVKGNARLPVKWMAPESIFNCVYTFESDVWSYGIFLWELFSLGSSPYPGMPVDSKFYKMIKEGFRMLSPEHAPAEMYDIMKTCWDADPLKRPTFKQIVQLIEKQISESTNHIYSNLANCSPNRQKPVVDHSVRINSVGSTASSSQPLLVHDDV
T1 sequence (P07333 whole entry): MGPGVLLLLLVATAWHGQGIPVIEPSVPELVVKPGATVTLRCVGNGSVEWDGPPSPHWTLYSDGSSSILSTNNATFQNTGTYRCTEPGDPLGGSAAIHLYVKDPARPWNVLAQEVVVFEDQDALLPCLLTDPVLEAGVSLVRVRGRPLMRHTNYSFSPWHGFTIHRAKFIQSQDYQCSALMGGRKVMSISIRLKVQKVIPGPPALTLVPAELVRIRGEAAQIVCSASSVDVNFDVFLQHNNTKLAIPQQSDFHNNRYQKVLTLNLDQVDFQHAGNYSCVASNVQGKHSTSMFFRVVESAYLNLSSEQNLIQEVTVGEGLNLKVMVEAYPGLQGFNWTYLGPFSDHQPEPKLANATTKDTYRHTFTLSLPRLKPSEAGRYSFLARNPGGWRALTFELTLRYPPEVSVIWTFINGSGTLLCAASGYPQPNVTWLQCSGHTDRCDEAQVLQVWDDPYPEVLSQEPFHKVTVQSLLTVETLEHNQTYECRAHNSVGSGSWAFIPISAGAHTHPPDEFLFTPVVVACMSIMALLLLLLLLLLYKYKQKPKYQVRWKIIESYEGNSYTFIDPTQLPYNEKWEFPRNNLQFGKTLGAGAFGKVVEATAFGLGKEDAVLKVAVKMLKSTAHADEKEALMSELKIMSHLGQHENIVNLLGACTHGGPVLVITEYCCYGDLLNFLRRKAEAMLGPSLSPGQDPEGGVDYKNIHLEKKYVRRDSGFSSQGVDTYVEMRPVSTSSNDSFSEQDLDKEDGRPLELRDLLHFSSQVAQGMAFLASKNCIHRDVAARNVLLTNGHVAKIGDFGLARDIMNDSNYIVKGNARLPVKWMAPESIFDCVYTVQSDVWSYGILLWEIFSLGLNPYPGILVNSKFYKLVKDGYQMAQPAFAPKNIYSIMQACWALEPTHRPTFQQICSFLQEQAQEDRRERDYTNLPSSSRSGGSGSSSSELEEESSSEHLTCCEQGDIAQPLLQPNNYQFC
Sequence of Mast/stem cell growth factor receptor Kit (Homo sapiens), P10721 [T670I] (P10721 whole entry T670I, the tested form may be a part): as the sequence (P10721 whole entry, the tested form may be a part) above, with T670I counted along it
Sequence of Mast/stem cell growth factor receptor Kit (Homo sapiens), P10721 [V654A] (P10721 whole entry V654A, the tested form may be a part): as the sequence (P10721 whole entry, the tested form may be a part) above, with V654A counted along it
Sequence of Mast/stem cell growth factor receptor Kit (Homo sapiens), P10721 [N822K] (P10721 whole entry N822K, the tested form may be a part): as the sequence (P10721 whole entry, the tested form may be a part) above, with N822K counted along it
Sequence of Platelet-derived growth factor receptor beta (P09619 whole entry): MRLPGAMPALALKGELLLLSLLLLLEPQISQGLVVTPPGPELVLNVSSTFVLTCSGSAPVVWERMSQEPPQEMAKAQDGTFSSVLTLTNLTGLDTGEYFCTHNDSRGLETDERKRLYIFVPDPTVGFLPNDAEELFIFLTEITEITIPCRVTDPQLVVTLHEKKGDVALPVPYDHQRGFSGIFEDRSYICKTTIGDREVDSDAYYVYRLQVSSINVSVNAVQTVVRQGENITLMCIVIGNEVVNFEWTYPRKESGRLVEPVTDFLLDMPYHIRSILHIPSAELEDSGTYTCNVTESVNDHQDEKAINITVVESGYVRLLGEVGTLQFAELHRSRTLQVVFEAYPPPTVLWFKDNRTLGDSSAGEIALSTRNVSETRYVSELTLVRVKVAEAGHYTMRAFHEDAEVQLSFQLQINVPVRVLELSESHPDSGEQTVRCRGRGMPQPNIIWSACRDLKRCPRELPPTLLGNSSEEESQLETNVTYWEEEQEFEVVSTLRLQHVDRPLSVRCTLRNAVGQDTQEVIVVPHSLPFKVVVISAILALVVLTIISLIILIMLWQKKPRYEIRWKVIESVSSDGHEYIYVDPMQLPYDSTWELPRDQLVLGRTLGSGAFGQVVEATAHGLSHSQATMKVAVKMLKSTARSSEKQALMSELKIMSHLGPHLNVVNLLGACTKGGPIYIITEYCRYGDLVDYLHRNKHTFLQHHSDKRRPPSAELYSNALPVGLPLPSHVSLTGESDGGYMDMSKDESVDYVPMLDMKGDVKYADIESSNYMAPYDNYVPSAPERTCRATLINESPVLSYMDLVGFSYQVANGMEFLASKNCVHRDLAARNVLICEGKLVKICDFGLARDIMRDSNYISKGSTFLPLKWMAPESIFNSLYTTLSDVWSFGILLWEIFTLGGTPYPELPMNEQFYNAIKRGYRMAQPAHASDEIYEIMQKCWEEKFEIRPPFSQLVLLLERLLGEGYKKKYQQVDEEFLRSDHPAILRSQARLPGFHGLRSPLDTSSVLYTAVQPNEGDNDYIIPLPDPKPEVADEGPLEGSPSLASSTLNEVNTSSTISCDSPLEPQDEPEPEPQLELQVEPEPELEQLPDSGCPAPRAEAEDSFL

Cc1ccc(NC(=O)c2cccc(C(F)(F)F)c2)cc1OC1CCN(C(=O)c2ccncc2)CC1
GI50 [1]: > 10000 nM | Activity [2]: Active | inhibition [3]: Active | Activity [4]: inactive | inhibition [5]: Active | GI50 [6]: 1060 nM | Activity [7]: inactive | Activity [8]: Active | inhibition [9]: Active | inhibition [10]: Active | Activity [11]: 0.6% | Activity [12]: Active | Cmax [13]: 511 ng/mL | Cmax [14]: 125 ng/mL | inhibition [15]: Active | GI50 [16]: 1030 nM | inhibition in vivo at 100 mg/kg/day [17]: 49% | AUC(0-inf) [18]: 202 ng·h/mL | CL/F [19]: 215 mL/min/kg | Activity [20]: 0.2% | inhibition [21]: Active | inhibition [22]: inactive | IC50 [23]: 133 nM | GI50 [24]: 8240 nM | half-life [25]: 4.11 h | inhibition [26]: Active | inhibition [27]: inactive
